Test results published in ChEMBL document CHEMBL1133105, “Antimalarial, antitrypanosomal, and antileishmanial activities and cytotoxicity of bis(9-amino-6-chloro-2-methoxyacridines): influence of the linker” (J Med Chem, 2000).
pIC50: −log10 of the molar value. One block for each compound: values may come before it.

How the values were obtained:
Trypanosoma brucei [1] = test: Percentage of activity against Trypanosoma brucei at 1.56 uM; format: functional
How it was run: (§1)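 Bloodstream-form T. brucei in HMI-9 medium, 10 000 parasites/well, exposed to 12.5, 6.25, 3.13 and 1.56 µM drug for 4 days. Read-out is % inhibition of parasite multiplication. Macrophage toxicity judged on mouse primary peritoneal macrophages.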

MRC5 [2] = test: Cytotoxicity on MRC-5 cells at 6.25 uM; format: functional; details: Homo sapiens
How it was run: (§2)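 MRC-5 human diploid embryonic lung cells seeded at 5 000/well, washed after 24 h, then given 2-fold drug dilutions (25, 12.5, 6.25, 3.13 µM) in RPMI + 5% FCS, final DMSO below 0.5%. Incubated 7 days at 37 °C, 5% CO2. MTT colorimetric read-out, scored as % reduction of absorbance at 540 nm versus untreated controls.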

Leishmania infantum [3] = test: In Vitro evaluation for the percentage of activity towards Leishmania infantum 6.25 uM Concentration; Toxic upon mouse primary peritoneal macrophages; format: organism-based
How it was run: (§3)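 Starch-stimulated mouse peritoneal macrophages, 30 000/well, infected after 24 h with spleen-derived L. infantum amastigotes (10:1) together with 2-fold drug dilutions (12.5–1.56 µM). Incubated 7 days at 37 °C, 5% CO2. Wright-stained slides scored microscopically as % reduction of total parasite load or of infected macrophages. Uninfected treated cultures judged microscopically for macrophage toxicity.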

Leishmania infantum [4] = test: (§4) In Vitro evaluation for the percentage of activity towards Leishmania infantum at 1.56 uM Concentration; Toxic upon mouse primary peritoneal macrophages; format: organism-based; how it was run: as §3
Leishmania infantum [5] = test: (§5) In Vitro evaluation for the percentage of activity towards Leishmania infantum at 3.13 uM Concentration; Toxic upon mouse primary peritoneal macrophages; format: organism-based; how it was run: as §3
Trypanosoma cruzi [6] = test: In Vitro evaluation for the percentage of activity towards Trypanosoma cruzi at 12.5 uM Concentration; Toxic upon mouse primary peritoneal macrophages; format: organism-based
How it was run: (§6)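 Mouse peritoneal macrophages, 30 000/well, infected after 24 h with about 100 000 T. cruzi trypomastigotes per well plus 2-fold drug dilutions (12.5–1.56 µM). Incubated 4 days at 37 °C, 5% CO2. Methanol-fixed, Giemsa-stained and scored microscopically as % reduction of total parasite load (free trypomastigotes plus intracellular amastigotes) versus untreated controls.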

Trypanosoma brucei [7] = test: Percentage of activity against Trypanosoma brucei at 6.25 uM; format: functional; how it was run: as §1
Trypanosoma cruzi [8] = test: (§7) In Vitro evaluation for the percentage of activity towards Trypanosoma cruzi at 3.13 uM Concentration; Toxic upon mouse primary peritoneal macrophages; format: ADME, organism-based; how it was run: as §6
MRC5 [9] = test: Cytotoxicity on MRC-5 cells at 25 uM; format: functional; details: Homo sapiens; how it was run: as §2
Trypanosoma brucei [10] = test: Percentage of activity against Trypanosoma brucei at 12.5 uM; format: functional; how it was run: as §1
Trypanosoma cruzi [11] = test: (§8) In Vitro evaluation for the percentage of activity towards Trypanosoma cruzi at 6.25 uM Concentration; Toxic upon mouse primary peritoneal macrophages; format: ADME, organism-based; how it was run: as §6
MRC5 [12] = test: Cytotoxicity on MRC-5 cells at 12.5 uM; format: functional; details: Homo sapiens; how it was run: as §2
Plasmodium falciparum = test: In vitro sensitivity for Plasmodium falciparum FcB1R; format: functional, organism-based
How it was run: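 Asynchronous P. falciparum cultures in human erythrocytes (0.5% parasitemia, 1% haematocrit) exposed to serially diluted drug for 24 h at 37 °C. [3H]hypoxanthine (0.5 µCi/well) then added for a further 24 h. Uptake compared with drug-free controls on the same plate. IC50 taken from the concentration–response curve, averaged over independent experiments. DMSO ≤0.1%.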

Trypanosoma brucei [13] = test: Percentage of activity against Trypanosoma brucei at 3.13 uM; format: functional; how it was run: as §1
Leishmania infantum [14] = test: In Vitro evaluation for the percentage of activity towards Leishmania infantum at 12.5 uM Concentration; Toxic upon mouse primary peritoneal macrophages; format: organism-based; how it was run: as §3
MRC5 [15] = test: Cytotoxicity on MRC-5 cells at 3.13 uM; format: functional; details: Homo sapiens; how it was run: as §2
Trypanosoma cruzi [16] = test: In Vitro evaluation for the percentage of activity towards Trypanosoma cruzi at 1.56 uM Concentration; Toxic upon mouse primary peritoneal macrophages; format: functional; how it was run: as §6
Leishmania infantum [17] = test: In Vitro inhibition concentration against Amastigote form of Leishmania infantum
MRC5 [18] = test: In Vitro cytotoxicity on MRC-5 cells; format: functional; details: Homo sapiens; how it was run: as §2
Leishmania infantum [19] = test: as §4; format: functional, organism-based; how it was run: as §3
Trypanosoma cruzi [20] = test: as §8; format: functional, organism-based; how it was run: as §6
Leishmania infantum [21] = test: Percentage of activity against Leishmania infantum at 12.5 uM Concentration; Toxic upon mouse primary peritoneal macrophages; format: functional, organism-based; how it was run: as §3
Trypanosoma cruzi [22] = test: Percentage of activity against Trypanosoma cruzi at 1.56 uM; format: functional; how it was run: as §6
Trypanosoma cruzi [23] = test: as §7; format: functional, organism-based; how it was run: as §6
Trypanosoma brucei [24] = test: In Vitro evaluation for the percentage of activity towards Trypanosoma brucei at 3.13 uM Concentration; format: functional; how it was run: as §1
Leishmania infantum [25] = test: Percentage of activity against Leishmania infantum at 6.25 uM; Toxic upon mouse primary peritoneal macrophages; format: functional, organism-based; how it was run: as §3
Leishmania infantum [26] = test: as §5; format: functional, organism-based; how it was run: as §3
Trypanosoma cruzi [27] = test: Percentage of activity against Trypanosoma cruzi at 12.5 uM; Toxic upon mouse primary peritoneal macrophages; format: functional, organism-based; how it was run: as §6

pIC50 (Plasmodium falciparum): 7.40
SMILES: COc1ccc2nc3cc(Cl)ccc3c(NCCCN(CCCNc3c4ccc(Cl)cc4nc4ccc(OC)cc34)C(=O)CCC(N)=O)c2c1
Percent inhibition of parasite multiplication (Trypanosoma brucei [1]): 100% | cytotoxicity at 6.25 µM (MRC5 [2]): 100% | Cytotoxicity (Leishmania infantum [3]): Toxic | Cytotoxicity (Leishmania infantum [4]): Toxic | Cytotoxicity (Leishmania infantum [5]): Toxic | Cytotoxicity (Trypanosoma cruzi [6]): Toxic | Inhibition of parasite multiplication (Trypanosoma brucei [7]): 100% | Cytotoxicity (Trypanosoma cruzi [8]): Toxic | cytotoxicity at 25 µM (MRC5 [9]): 100% | Inhibition of parasite multiplication (Trypanosoma brucei [10]): 100% | Cytotoxicity (Trypanosoma cruzi [11]): Toxic | cytotoxicity at 12.5 µM (MRC5 [12]): 100% | Parasite growth inhibition (Trypanosoma brucei [13]): 100% | Cytotoxicity (Leishmania infantum [14]): Toxic | cytotoxicity at 3.13 µM (MRC5 [15]): 100% | Cytotoxicity (Trypanosoma cruzi [16]): 95%

SMILES: C[C@@H]1[C@H](O)[C@@H](C)/C=C/C=C/C=C/C=C/C=C/C=C/C=C/[C@H](O[C@@H]2O[C@H](C)[C@@H](O)[C@H](N)[C@@H]2O)C[C@@H]2O[C@](O)(C[C@@H](O)C[C@@H](O)[C@H](O)CC[C@@H](O)C[C@@H](O)CC(=O)O[C@H]1C)C[C@H](O)[C@H]2C(=O)O [AMPHOTERICIN B]
pIC50 (Leishmania infantum [17]): 7.30 | CC50 (MRC5 [18]): 25000 nM

pIC50 (Plasmodium falciparum): 7.41
SMILES: COc1ccc2nc3cc(Cl)ccc3c(NCCCN(CCCNc3c4ccc(Cl)cc4nc4ccc(OC)cc34)C(=O)CCN(C)C)c2c1
Percent inhibition of parasite multiplication (Trypanosoma brucei [1]): 100% | cytotoxicity at 6.25 µM (MRC5 [2]): 39% | Cytotoxicity (Leishmania infantum [19]): Toxic | Cytotoxicity (Trypanosoma cruzi [20]): Toxic | Inhibition of parasite multiplication (Trypanosoma brucei [7]): 100% | Cytotoxicity (Leishmania infantum [21]): Toxic | Parasite load reduction (Trypanosoma cruzi [22]): 40% | cytotoxicity at 25 µM (MRC5 [9]): 54% | cytotoxicity at 12.5 µM (MRC5 [12]): 40% | Cytotoxicity (Trypanosoma cruzi [23]): Toxic | Cytotoxicity (Trypanosoma brucei [24]): 100% | Cytotoxicity (Leishmania infantum [25]): Toxic | cytotoxicity at 3.13 µM (MRC5 [15]): 30% | Cytotoxicity (Leishmania infantum [26]): Toxic | Cytotoxicity (Trypanosoma cruzi [27]): Toxic
